Laboratory results as given in ChEMBL document CHEMBL1250461, “Synthesis, binding and bioactivity of gamma-methylene gamma-lactam ecdysone receptor ligands: advantages of QSAR models for flexible receptors” (Bioorg Med Chem, 2010).
≈ marks a conversion by molar mass, not a printed value.

Key:
[1] = Binding affinity to Bovicola ovis recombinant ecdysone receptor ligand binding domain after 3 hrs by fluorescence polarization assay
Method in brief: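 B. ovis EcR_DEF/USP_DEF LBD heterodimer, co-expressed from baculovirus and purified by IMAC (2.51 mg/mL final). Competes with 36 nM fluorescein–inokosterone A conjugate in 50 mM sodium phosphate, 100 mM NaCl, pH 7.4 with 0.5 mg/mL BSA and 3% v/v DMSO. Compound range 3 nM–3 mM final. Incubated overnight at 4 °C, then 3 h at room temperature before polarisation (mP) read. Triplicate; IC50 from mean.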

[2] = Toxicity in Bovicola ovis assessed as mortality after 9 days; settings: 216 h
Ecdysone receptor = target: T1, Ecdysone receptor (Lucilia cuprina, UniProt O18531); experiment: Binding affinity to Lucilia cuprina recombinant ecdysone receptor ligand binding domain after 3 hrs by fluorescence polarization assay
T1 sequence (O18531 whole entry): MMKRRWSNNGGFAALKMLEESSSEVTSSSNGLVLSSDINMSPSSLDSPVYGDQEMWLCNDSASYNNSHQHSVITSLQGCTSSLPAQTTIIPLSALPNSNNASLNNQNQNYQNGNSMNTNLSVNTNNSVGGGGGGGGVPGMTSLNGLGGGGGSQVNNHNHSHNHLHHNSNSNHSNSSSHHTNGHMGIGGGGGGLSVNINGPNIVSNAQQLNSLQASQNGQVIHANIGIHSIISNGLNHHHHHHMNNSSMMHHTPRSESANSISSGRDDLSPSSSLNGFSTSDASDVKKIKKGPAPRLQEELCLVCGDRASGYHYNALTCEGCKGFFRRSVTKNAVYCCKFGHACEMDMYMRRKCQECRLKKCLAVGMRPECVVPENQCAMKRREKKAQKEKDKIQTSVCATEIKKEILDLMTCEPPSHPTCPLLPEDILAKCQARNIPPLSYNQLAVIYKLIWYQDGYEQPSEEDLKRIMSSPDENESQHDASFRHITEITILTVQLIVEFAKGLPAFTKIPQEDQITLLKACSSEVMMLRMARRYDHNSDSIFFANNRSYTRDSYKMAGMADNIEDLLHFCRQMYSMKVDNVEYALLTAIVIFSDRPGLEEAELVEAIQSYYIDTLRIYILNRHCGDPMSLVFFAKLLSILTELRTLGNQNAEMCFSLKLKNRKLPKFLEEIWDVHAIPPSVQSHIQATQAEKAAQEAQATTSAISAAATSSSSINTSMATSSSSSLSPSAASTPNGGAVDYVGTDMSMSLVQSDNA
Method in brief: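 L. cuprina EcR_DEF/USP_DEF LBD heterodimer, baculovirus co-expressed and IMAC-purified, used at 1.14 mg/mL. Fluorescence polarisation competition against 36 nM fluorescein–inokosterone A conjugate, with 0.5 mg/mL BSA and 3% v/v DMSO in 50 mM sodium phosphate/100 mM NaCl, pH 7.4. Test range 3 nM–3 mM final. Overnight at 4 °C, then 3 h re-equilibration at room temperature, mP read. Triplicate on one plate; IC50 from mean.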

C=C1C(CC)=C(C#N)C(=O)N1c1cc(Cl)ccc1C(C)(C)C showed an IC50 [1] of 15 µM, an LC50 [2] of 190 µg/mL (≈ 604 µM) and an IC50 (Ecdysone receptor) of 11 µM.

Compound C=C1C(CCCC)=C(C#N)C(=O)N1c1c(C)cccc1[N+](=O)[O-] has an IC50 [1] of 71 µM.

Compound C=C1C(CC)=C(C#N)C(=O)N1c1cc(Cl)c(Cl)cc1Cl has an IC50 [1] of 5.5 µM and an IC50 (Ecdysone receptor) of 7.25 µM.

C=C1C(CCC)=C(C#N)C(=O)N1c1cc(Cl)ccc1Cl showed an IC50 [1] of 8.5 µM and an LC50 [2] of 66 µg/mL (≈ 215 µM).

C=C1C(CC(C)C)=C(C#N)C(=O)N1c1ccccc1C gave an IC50 [1] of 11 µM.

C=C1C(C)=C(C#N)C(=O)N1C1CCCC1 gave an IC50 [1] of 85 µM.

Work on C=C1C(C)=C(C#N)C(=O)N1C1CCCCC1 yielded an IC50 [1] of 50 µM.

Work on C=C1C(CCC)=C(C#N)C(=O)N1C1CCCCC1 yielded an IC50 [1] of 27.5 µM.

With C=C1C(C)=C(C#N)C(=O)N1C1CCCC(C)C1C (stereo unspecified) the IC50 [1] was 250 µM.

C=C1C(C)=C(C#N)C(=O)N1C1CC2CCC1C2 (stereo unspecified) gave an IC50 [1] of 48 µM.

C=C1C(C)=C(C#N)C(=O)N1C1CCCc2ccccc21 (stereo unspecified) showed an IC50 [1] of 26 µM.

Work on C=C1C(C)=C(C#N)C(=O)N1Cc1ccccc1Cl yielded an IC50 [1] of 37.5 µM.

With C=C1C(C)=C(C#N)C(=O)N1N1CCCCC1 the IC50 [1] was 125 µM and the LC50 [2] was 244 µg/mL (≈ 1120 µM).

For C=C1C(C)=C(C#N)C(=O)N1c1ccc(Cl)cn1, the IC50 [1] was 95 µM.

For C=C1C(C)=C(C#N)C(=O)N1c1ncc(Cl)cc1Cl, the IC50 [1] was 45 µM.

Compound C=C1C(C)=C(C#N)C(=O)N1c1cnc2ccccc2c1 has an IC50 [1] of 26 µM.

With C=C1C(C)=C(C#N)C(=O)N1c1nccs1 the IC50 [1] was 90 µM.

C=C1C(C)=C(C(C)=O)C(=O)N1c1cc(Cl)c(Cl)cc1Cl showed an IC50 [1] of 45 µM.

With C=C1C(C)=C(C#N)C(=O)N1c1ccccc1C(F)(F)F the IC50 [1] was 27.5 µM and the IC50 (Ecdysone receptor) was 48 µM.

With C=C1C(C)=C(C#N)C(=O)N1c1ccc(Cl)c(Cl)c1 the IC50 [1] was 15 µM and the LC50 [2] was 167 µg/mL (≈ 598 µM).

Work on C=C1C(C)=C(C#N)C(=O)N1c1cc(Cl)cc(Cl)c1 yielded an IC50 [1] of 9.8 µM and an IC50 (Ecdysone receptor) of 27.5 µM.

With C=C1C(CCCC)=C(C#N)C(=O)N1c1c(C)cc(Cl)cc1C(C)C the IC50 [1] was 17.5 µM.

Work on C=C1C(CCCC)=C(C#N)C(=O)N1c1c(C)cc(C)cc1C yielded an IC50 [1] of 11 µM.

With C=C1C(CCCC)=C(C#N)C(=O)N1c1cc(OC)c(OC)c(OC)c1 the IC50 [1] was 21 µM.

Compound C=C1C(CC(C)C)=C(C#N)C(=O)N1c1cc(Cl)ccc1Cl has an IC50 [1] of 6.8 µM.

C=C1C(CC(C)C)=C(C#N)C(=O)N1c1cc(Cl)cc(Cl)c1 showed an IC50 [1] of 5.5 µM and an LC50 [2] of 119 µg/mL (≈ 370 µM).

Compound C=C1C(CC(C)C)=C(C#N)C(=O)N1c1cc(C(F)(F)F)cc(C(F)(F)F)c1 has an IC50 [1] of 6.3 µM and an LC50 [2] of 26 µg/mL (≈ 67 µM).

Compound C=C1C(CC(C)C)=C(C#N)C(=O)N1c1cc(Cl)c(Cl)cc1Cl has an IC50 [1] of 2.7 µM and an IC50 (Ecdysone receptor) of 5.5 µM.

For C=C1C(CC(C)C)=C(C#N)C(=O)N1c1c(C)cc(C)cc1C, the IC50 [1] was 30 µM and the IC50 (Ecdysone receptor) was 175 µM.

With C=C1C(CC(C)C)=C(C#N)C(=O)N1c1c(Cl)c(Cl)cc(Cl)c1Cl the IC50 [1] was 45 µM.

Compound CN(C(=O)C1CCCCC1)N1C(=O)C(C#N)=C2CCCC=C21 has an IC50 [1] of 88 µM.

In the case of C=C1C(c2ccccc2)=C(C#N)C(=O)N1c1cc(Cl)ccc1Cl, the IC50 [1] is reported as 8.5 µM.

For C=C1C(c2ccccc2)=C(C#N)C(=O)N1c1cc(C)ccc1F, the IC50 [1] was 12.5 µM.

Compound C=C1C(c2ccccc2)=C(C#N)C(=O)N1c1c(C)cccc1C(C)C has an IC50 [1] of 43 µM and an IC50 (Ecdysone receptor) of 55 µM.

Compound C=C1C(CCCCCCCC)=C(C#N)C(=O)N1c1c(C)cc(C)cc1C has an IC50 [1] of 22 µM.

Compound CCC/C=C1\C(C)=C(C#N)C(=O)N1c1c(C(C)(C)C)ccc(Cl)c1C has an IC50 [1] of 2300 µM.

COc1cc(OC)cc(N2C(=O)C(C#N)=C(C)/C2=C/C(C)C)c1 showed an IC50 [1] of 65 µM.

For C=C1C(C)=C(C#N)C(=O)N1c1cc(C(C)(C)C)ccc1C(C)(C)C, the IC50 [1] was 5 µM and the IC50 (Ecdysone receptor) was 6.5 µM.

For C=C1C(c2ccccc2)=C(C#N)C(=O)N1C1CCCCC1, the IC50 [1] was 7.5 µM, the LC50 [2] was 130 µg/mL (≈ 467 µM) and the IC50 (Ecdysone receptor) was 12.5 µM.

In the case of C=C1C(C)=C(C#N)C(=O)N1c1ccc(Cl)c2ccccc12, the IC50 [1] is reported as 15 µM.

C=C1C(CC)=C(C#N)C(=O)N1NC(=O)c1ccc(Cl)cc1 showed an IC50 [1] of 72.5 µM.

C=C1C(C)=C(C(=O)C(C)C)C(=O)N1c1cc(Cl)c(Cl)cc1Cl gave an IC50 [1] of 16 µM.

In the case of C=C1C(C)=C(C(=O)OCC)C(=O)N1c1cc(Cl)c(Cl)cc1Cl, the IC50 [1] is reported as 11 µM.

In the case of C=C1C(C)=C(C(=O)c2ccccc2)C(=O)N1c1cccc(C(F)(F)F)c1, the IC50 [1] is reported as 12.5 µM and the IC50 (Ecdysone receptor) is reported as 17.5 µM.

C=C1C(C)=C(C#N)C(=O)N1c1c(C(C)C)cccc1C(C)C gave an IC50 [1] of 20.8 µM and an IC50 (Ecdysone receptor) of 23.5 µM.

Work on C=C1C(C)=C(C(=O)c2ccccc2)C(=O)N1c1cc(C(F)(F)F)ccc1Cl yielded an IC50 [1] of 18 µM.

In the case of C=C1C(C)=C(C(=O)c2ccccc2)C(=O)N1c1c(C)cccc1C(C)C, the IC50 [1] is reported as 58 µM.

For C=C1C(C)=C(C#N)C(=O)N1c1cc(Cl)c(C(C)(C)C)cc1Cl, the IC50 [1] was 11.3 µM and the IC50 (Ecdysone receptor) was 8.5 µM.

C=C1C(C)=C(C(=O)c2ccccc2)C(=O)N1c1c(C(C)C)cccc1C(C)C showed an IC50 [1] of 2250 µM.

C=C1C(C)=C(C(=O)c2ccccc2)C(=O)N1c1cc(Cl)c(Cl)cc1Cl showed an IC50 [1] of 9 µM.

Compound C=C1C(C)=C(C(=O)c2ccccc2)C(=O)N1c1c(C)cc(C)cc1C has an IC50 [1] of 44 µM.

Work on C=C1C(C)=C(C(=O)Nc2cccc(Cl)c2)C(=O)N1c1cccc(Cl)c1 yielded an IC50 [1] of 12.5 µM and an IC50 (Ecdysone receptor) of 250 µM.

With C=C1C(C(C)C)=C(C#N)C(=O)N1c1ccccc1C(C)(C)C the IC50 [1] was 9.5 µM and the IC50 (Ecdysone receptor) was 15 µM.

For C=C1C(C(C)C)=C(C#N)C(=O)N1c1ccc(Cl)cc1C(C)(C)C, the IC50 [1] was 6.5 µM and the IC50 (Ecdysone receptor) was 42 µM.

Compound C=C1C(C(C)C)=C(C#N)C(=O)N1c1c(C)cccc1C(C)C has an IC50 [1] of 27.5 µM and an IC50 (Ecdysone receptor) of 47 µM.

For C=C1C(C(C)C)=C(C#N)C(=O)N1c1c(C)cc(Cl)cc1Cl, the IC50 [1] was 62.5 µM and the IC50 (Ecdysone receptor) was 480 µM.

C=C1C(C(C)C)=C(C#N)C(=O)N1c1c(C)cc(Cl)cc1C gave an IC50 [1] of 11 µM.

C=C1C(C(C)C)=C(C#N)C(=O)N1c1c(C)cc(C)cc1C gave an IC50 [1] of 55 µM.

C=C1C(CCCC)=C(C#N)C(=O)N1c1ccccc1OC(F)(F)F gave an IC50 [1] of 15 µM.

C=C1C(CCCC)=C(C#N)C(=O)N1c1cccc(Cl)c1C gave an IC50 [1] of 4.3 µM, an LC50 [2] of 175 µg/mL (≈ 582 µM) and an IC50 (Ecdysone receptor) of 8.3 µM.

In the case of C=C1C(CCCC)=C(C#N)C(=O)N1c1cc(Cl)ccc1C, the IC50 [1] is reported as 6 µM and the IC50 (Ecdysone receptor) is reported as 12.5 µM.

Work on C=C1C(CCCC)=C(C#N)C(=O)N1c1cc(Cl)ccc1C(C)(C)C yielded an IC50 [1] of 4 µM and an IC50 (Ecdysone receptor) of 5.5 µM.

With C=C1C(CCCC)=C(C#N)C(=O)N1c1c(C)cccc1Cl the IC50 [1] was 6 µM and the IC50 (Ecdysone receptor) was 56 µM.

C=C1C(CCCC)=C(C#N)C(=O)N1c1c(C)cccc1C showed an IC50 [1] of 35 µM.

C=C1C(CCCC)=C(C#N)C(=O)N1c1c(C)cccc1CC showed an IC50 [1] of 46 µM and an IC50 (Ecdysone receptor) of 33 µM.

With C=C1C(CCCC)=C(C#N)C(=O)N1c1c(C)cccc1C(C)C the IC50 [1] was 20.3 µM.

With C/C=C1\C(C)=C(C#N)C(=O)N1c1c(Cl)cc(Cl)cc1Cl (mixture of isomers) the IC50 [1] was 85 µM.

For CC(C)(O)CC[C@@H](O)[C@](C)(O)[C@H]1CC[C@@]2(O)C3=CC(=O)[C@@H]4C[C@@H](O)[C@@H](O)C[C@]4(C)[C@H]3CC[C@]12C [20-HYDROXYECDYSONE], the IC50 [1] was 24 µM and the IC50 (Ecdysone receptor) was 5.5 µM.

CC(C)CC[C@@H](O)[C@](C)(O)[C@H]1CC[C@@]2(O)C3=CC(=O)[C@@H]4C[C@@H](O)[C@@H](O)C[C@]4(C)[C@H]3CC[C@]12C [PONASTERONE A] gave an IC50 [1] of 1.1 µM and an IC50 (Ecdysone receptor) of 0.9 µM.
